Experimental data: paper PMC10032210 (Biomaterials, 2022)

Tests used:
[1] = system: HT29; assay: In vitro uptake of GNRs, gold content by ICP-MS; assay type: cell-based, Human; settings: 10 μM CA074 for 12 hr, then peptide GNR 24 hr
Outline: (§1)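 Cells in 10% FBS medium (HT29 McCoy's, MDA MB231 DMEM, PANC1 RPMI 1640) at 37 °C, 5% CO2. At 70% confluence: 10 μM CA074 for 12 hr, then 0.05 OD GNR in serum-free medium for 24 hr. Cells washed, trypsinized, pelleted, dried at 56 °C and digested in aqua regia (60 °C, 4 hr). Gold measured by ICP-MS against gold standards, normalized to cell count; mean ± SEM.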

[2] = system: HT29 xenograft tumors; assay: In vivo tumor uptake of GNRs, gold content by ICP-MS; design: species or system mice; settings: CA074 10 mg/kg i.p., peptide GNR 8 OD i.v., 24 hr
Outline: (§2)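 Male athymic Swiss nude mice carried bilateral subcutaneous HT29, HCT116 and DLD1 xenografts (1×10^6 cells in PBS). At 7–8 mm tumors, mice were randomized, n=4/group. CA074 10 mg/kg i.p. daily; 100 μL of 8 OD GNR i.v. by tail vein on day 3 of CA074. At 24 hr, tumors and organs were harvested, weighed, lyophilized and digested in aqua regia. Gold by ICP-MS per gram dry tissue; mean ± SEM, unpaired two-tailed t-test.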

[3] = system: PANC1; assay: In vitro uptake of GNRs, gold content by ICP-MS; assay type: cell-based, Human; settings: 10 μM CA074 for 12 hr, then peptide GNR 24 hr
Outline: as §1

[4] = system: HCT116 xenograft tumors; assay: In vivo tumor uptake of GNRs, gold content by ICP-MS; design: species or system mice; settings: CA074 10 mg/kg i.p., peptide GNR 8 OD i.v., 24 hr
Outline: as §2

[5] = system: MDAMB231; assay: In vitro uptake of GNRs, gold content by ICP-MS; assay type: cell-based, Human; settings: 10 μM CA074 for 12 hr, then peptide GNR 24 hr
Outline: as §1

[6] = target: Cathepsin B (Homo sapiens, UniProt P07858); assay: Cathepsin B-mediated hydrolysis of peptide constructs followed by HPLC; assay type: biochemical; settings: Cathepsin B 1.34 × 10^−13 M, 25 °C, least-squares regression
Outline: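 Substrate at 1·10^-7 M with cathepsin B (1.34·10^-13 M, activated by 1 mM DTT) in 50 mM sodium citrate pH 6.0, 1 mL, filter-sterilized, held dark at 25 °C. Repeated reversed-phase HPLC injections ran over ≥6× reaction half-life; UV detection at 220 nm. Percentage substrate remaining came from peak area versus known injected amount. Pseudo-first-order half-life given as mean ± SD; ≥3 repeats.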

Row | degradation reaction half-life (t½) relative to native GFGFVG peptide [6] | Molecule | change in peptide GNR uptake (ICP-MS) with CA074 compared to peptide GNRs alone [1] | effect of inhibitor on peptide GNR uptake by xenograft tumors (ICP-MS) [2] | change in peptide GNR uptake (ICP-MS) with CA074 compared to peptide GNRs alone [3] | effect of inhibitor on peptide GNR uptake by xenograft tumors (ICP-MS) [4] | change in peptide GNR uptake (ICP-MS) with CA074 compared to peptide GNRs alone [5]
1 | – | CCCNC(=O)[C@H]1O[C@@H]1C(=O)N[C@H](C(=O)N1CCC[C@H]1C(=O)O)[C@@H](C)CC [CA074] | two-fold reduction | abrogates the increased uptake | two-fold reduction | abrogates the increased uptake | two-fold reduction
2 | nearly three-fold | MeO-PEG20k-GFGFVG [PEGylated GFGFVG] | – | – | – | – | –
3 | about three-fold higher | MeO-PEG20k-GGFGFVGGR9WC | – | – | – | – | –
